From ChEMBL document CHEMBL4765320, “Identification and optimization of piperine analogues as neuroprotective agents for the treatment of Parkinson's disease via the activation of Nrf2/keap1 pathway” (Eur J Med Chem, 2020)
Calls of active or inactive are those of the source. No cut-off for these calls is given here.

Key:
PC-12 [1] = assay: Inhibition of H202-induced apoptosis in rat PC-12 cells assessed as necrotic cells at 12.5 uM after 24 hrs by Annexin-V-FITC/PI-staining based flow cytometric analysis (reference value: 0.33%); type: functional; design: scale not given: the % may be the effect or the level left
Outline: (§1)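 PC12 cells seeded 2 × 10⁵/well for 24 h, pretreated 24 h with 12.5, 25, 50 or 100 µM compound, then given fresh medium containing 650 µM H2O2. Harvested cells washed in binding buffer, stained 5 min with Annexin V-FITC/PI, analysed by flow cytometry.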

PC-12 [2] = assay: Inhibition of H202-induced apoptosis in rat PC-12 cells assessed as late apoptotic cells at 25 uM after 24 hrs by Annexin-V-FITC/PI-staining based flow cytometric analysis (reference value: 32.5%); type: functional; design: scale not given: the % may be the effect or the level left; outline: as §1
Mus musculus [3] = assay: Neuroprotective activity against lesioned C57BL/6 mouse model of Parkinson's disease assessed as increase in expression of HO-1 and NQO1 at 50 to 100 mg/kg , po administered for 2 week before MPTP stimulation by western blotting assays; type: functional, organism-based; conditions: Brain, dose 50-100 mg/kg, time 2.0 weeks
PC-12 [4] = assay: Inhibition of H202-induced apoptosis in rat PC-12 cells assessed as necrotic cells at 50 uM after 24 hrs by Annexin-V-FITC/PI-staining based flow cytometric analysis (reference value: 0.33%); type: functional; design: scale not given: the % may be the effect or the level left; outline: as §1
Mus musculus [5] = assay: Neuroprotective activity against lesioned C57BL/6 mouse model of Parkinson's disease assessed as increase in number of TH positive cells at 50 to 100 mg/kg , po administered for 2 week before MPTP stimulation by Immuno histochemistry assays; type: functional; conditions: dose 50-100 mg/kg, time 2 weeks
Outline: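 Male 10-week-old C57BL/6 mice (20–23 g), n = 6/group. Prophylactic: oral compound (50 or 100 mg/kg in saline) 2 weeks, then MPTP-HCl 25 mg/kg i.p. in week 3. Therapeutic: MPTP-HCl 25 mg/kg i.p. 1 week, then oral 100 mg/kg 2 weeks. Saline vehicle. Pole/rotarod training last 3 days; TH immunohistochemistry on SNpc and striatum.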

PC-12 [6] = assay: Inhibition of H2O2-induced reactive oxygen species production in rat PC-12 cells assessed as decrease in ROS accumulation at 12.5 to 50 uM measured after pretreated for 24 hrs followed by H2O2 challenge and measured after 24 hrs by DCFH-DA probe based flow cytometry; type: functional, cell-based; conditions: dose 12.5-50 µM, time 48.0 hrs
Outline: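 PC12 cells seeded 1 × 10⁴/well, pretreated 24 h with 12.5–100 µM compound, then 300 µM H2O2 for 24 h. Rinsed, loaded with DCFH-DA (1:1000 in serum-free medium) 15 min at room temperature in the dark, washed; fluorescence read by microscopy, plate reader ([…]) and flow cytometry; three independent experiments.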

PC-12 [7] = assay: Cytotoxicity against rat PC-12 cells assessed as increase LDH content in presence of H2O2 incubated at 50 to 100 uM for 24 hrs by Lactate dehydrogenase assay; type: cell-based; conditions: pc-12, 24 h, dose 50-100 µM
Outline: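 PC12 cells seeded 1 × 10⁴/well for 24 h, pretreated with compound at several concentrations (12.5–100 µM range), then challenged with H2O2; LDH released into medium quantified as membrane-damage marker. Mean ± SD, three independent experiments.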

PC-12 [8] = assay: Upregulation of HO-1 expression in rat PC-12 cell incubated for 24 hrs by Western blot analysis; type: functional
Outline: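 PC12 cells treated with compound for 24 h; lysates resolved by SDS-PAGE, transferred to PVDF and probed for HO-1 and NQO1; band intensities quantified densitometrically. Mean ± SD of three independent experiments.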

`COc1ccccc1/C=C/C=C/C(=O)N1CCCCC1` was tested, and the Activity (PC-12 [1]) was 0.3%, the Activity (PC-12 [2]) was 18.04% and the Activity (Mus musculus [3]) was “Active”. The Activity (PC-12 [4]) was 0.26%, the Activity (Mus musculus [5]) was 30.7% and the inhibition (PC-12 [6]) was “Active”. The Activity (PC-12 [7]) was “Toxic” and the Activity (PC-12 [8]) was “Active”.
